Compounds with a hit are over-represented: about 2.2% of the library has one in this group of screens.
Wee1 degr inh: Wee1 degradation inhibitors, primary screen, cell-based, HeLa, Wee1K328M-luciferase, luminescence | AID 1321, 2008 | HeLa Luc-Wee1K328M stability; 100% = proteasome inhibitor MG132 effect | actives 1.2% (n = 220,000) | Wee1-like protein kinase (Homo sapiens), P30291 | reporter increase, % at 5 µM;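 active = activation above the mean of all tested compounds plus 3 SD, set per screening run, cut at about 8.8% in these data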;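 note: cells exposed to compound for 20 h before luminescence read; 0% = DMSO alone and 100% = MG132 at 30 µM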
Target sequence (P30291 whole entry K328M): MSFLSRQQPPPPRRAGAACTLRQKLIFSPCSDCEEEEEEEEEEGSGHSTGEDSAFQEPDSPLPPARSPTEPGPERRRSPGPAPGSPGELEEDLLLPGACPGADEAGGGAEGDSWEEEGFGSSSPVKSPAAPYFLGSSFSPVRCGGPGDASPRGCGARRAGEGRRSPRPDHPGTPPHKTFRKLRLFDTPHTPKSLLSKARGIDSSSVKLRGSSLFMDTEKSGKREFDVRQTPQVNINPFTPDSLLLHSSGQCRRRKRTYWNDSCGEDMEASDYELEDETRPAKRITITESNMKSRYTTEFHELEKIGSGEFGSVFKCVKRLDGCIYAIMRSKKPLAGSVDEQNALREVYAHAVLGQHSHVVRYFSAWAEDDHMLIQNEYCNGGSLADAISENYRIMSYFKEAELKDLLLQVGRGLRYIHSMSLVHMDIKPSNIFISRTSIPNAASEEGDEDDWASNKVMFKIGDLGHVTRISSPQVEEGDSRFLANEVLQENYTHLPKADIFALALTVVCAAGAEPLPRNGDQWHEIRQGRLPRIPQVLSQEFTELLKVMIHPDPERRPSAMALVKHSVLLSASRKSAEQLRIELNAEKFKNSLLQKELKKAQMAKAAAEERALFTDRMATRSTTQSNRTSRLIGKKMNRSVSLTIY
FLuc act counter: FLuc activators, initial screening, artefact control for FLuc-dependent activation tests, biochemical, ATPlite luminescence. Luciferin 4-monooxygenase (Photinus pyralis), P08659. activation factor at 10 µM. ATPlite luciferase biochemical, 10 min; 0 = ATP-free wells, 1 = DMSO control. 200,000 tested, under 10 active;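 active = luciferase activation factor, scaled between plate controls, of at least 2 with compound at 10 µM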
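System: Luciferase/luciferin detection reagent, cell-free biochemical luciferase assay | Medium: PBS buffer for ATP | Dosing: Test compounds dosed from 2 mM stocks in 100% DMSO | Timing: 10 min at ambient temperature | Signal: Luminescence measurement of luciferase light output | Evaluation: Luciferase activation, seen as luminescence increase over controls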
PPC-1+TRAIL kill: compounds killing PPC-1 cancer cells with TRAIL present, primary screen, TRAIL potentiator project, ATPLite luminescence, uHTS. PPC-1 cells + TRAIL, ATPLite viability luminescence. cell killing (% activity), % at 4 µM or 5 µM. actives 0.41% (n = 220,000). AID 1443, 2008;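 active = cell killing above 50% in the first pass at 4 µM, then a duplicate retest at 5 µM averaging 50% or more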;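 note: plate controls were cells with TRAIL plus DMSO for no effect and medium-only wells lacking cells for full effect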
FLuc inh counter: firefly luciferase enzyme inhibitors, primary screen, artefact control for luciferase-based inhibitor screens, biochemical, luminescence, ATPLite | 10 min | inhibition, % at 10 µM | AID 1006, 2008 | actives 1.5% (n = 200,000) | Luciferin 4-monooxygenase (Photinus pyralis), P08659;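 active = inhibition above about 50% when tested at 10 µM, limit read from the data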
C8 TRAIL sens: viability loss with TRAIL in NB7+C8 cells, primary screen, TRAIL sensitizer project, cell-based, ATPlite luminescence. inhibition (viability loss, TRAIL sensitization), % at 10 µM. actives 1% (n = 360,000). AID 624354, 2012;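 active = compounds causing at least 50% loss of cell viability in the single-dose screen, relative to plate controls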
PKD1 inh: inhibitors of human PKD1 kinase, biochemical, fluorescence polarization | Serine/threonine-protein kinase D1 (Homo sapiens), Q15139 | PKD1 kinase fluorescence polarization assay | inhibition, % (concentration not given with the values) | actives 0.056% (n = 200,000) | AID 797, 2007; in the data active = inhibition above about 50%
Wee1 stab conf: Wee1 degradation inhibitors, confirmation, cell-based, HeLa, Wee1K328M-luciferase, luminescence, triplicate; shares compounds with Wee1 degr inh; actives 4% (n = 1,100); HeLa Luc-Wee1K328M degradation; vehicle 0%, proteasome-blocked wells 100%; activation, % at 5 µM; AID 1410, 2008; in the data active = activation above about 8.9%
Numbers without * were called inactive.

O=C(NCc1ccccc1Cl)C(=O)NCC1OCCN1S(=O)(=O)c1cccs1 (stereo not given) was read as Wee1 degr inh -3, FLuc act counter 1, PPC-1+TRAIL kill -3, FLuc inh counter 0, C8 TRAIL sens -4 and PKD1 inh -1.
O=C1Nc2ccccc2-c2nnnn2C1N1CCCC1 (stereo not given) was read as C8 TRAIL sens -2.
`COc1cc(O)c(C(C)=O)cc1OC` gave Wee1 degr inh 11*, FLuc act counter 1, PPC-1+TRAIL kill 16, FLuc inh counter -1, C8 TRAIL sens -9, PKD1 inh 0 and Wee1 stab conf 1.
CCOP(=O)(OCC)C(NC(=O)NS(=O)(=O)c1ccc(C)cc1)c1ccccc1 (stereo not given) was read as C8 TRAIL sens 2.
`N#Cc1ccc(S(=O)(=O)NC2CCCCNC2=O)cc1` (stereo not given) gave C8 TRAIL sens -4.
For Cc1ccsc1/C=N\NC(=O)c1cc(C(C)(C)C)[nH]n1 the results were Wee1 degr inh 44*, FLuc act counter 0.8, PPC-1+TRAIL kill 33, FLuc inh counter 20, C8 TRAIL sens 7, PKD1 inh 1 and Wee1 stab conf 3.
`COc1ccc(-c2noc(-c3ccccc3-c3ccccc3)n2)cc1` gave Wee1 degr inh 1, FLuc act counter 1, PPC-1+TRAIL kill -13, FLuc inh counter -4, C8 TRAIL sens 9 and PKD1 inh -5.
`COc1ccc(NC(=O)Nc2ccccc2SC)cc1` gave Wee1 degr inh 11*, FLuc act counter 0.6, PPC-1+TRAIL kill 12, FLuc inh counter 40, C8 TRAIL sens 35, PKD1 inh -5 and Wee1 stab conf 2.
Screening COc1ccc(N2CCN(C(c3ccc4ncccc4c3)c3nnnn3C(C)(C)C)CC2)cc1 (stereo not given) returned Wee1 degr inh 11*, FLuc act counter 1, PPC-1+TRAIL kill 24, FLuc inh counter 1, C8 TRAIL sens -2, PKD1 inh -2 and Wee1 stab conf 0.
`Cc1ccc(S(=O)(=O)n2ccc3c(OCCOCCSCC(NC(=O)OC(C)(C)C)C(=O)O)cccc32)cc1` (stereo not given) gave C8 TRAIL sens 16.
`CC(=O)Nc1ccc(C(=O)Nc2nc(-c3ccccn3)cs2)cc1` gave Wee1 degr inh 3, FLuc act counter 0.9, PPC-1+TRAIL kill 34, FLuc inh counter 7, C8 TRAIL sens -4 and PKD1 inh 1.
Screening COC(=O)c1c(NC(NC(C)=O)C(Cl)(Cl)Cl)sc2c1CCCC2 (stereo not given) returned Wee1 degr inh 14*, FLuc act counter 1, PPC-1+TRAIL kill 15, FLuc inh counter 2, C8 TRAIL sens -5, PKD1 inh 9 and Wee1 stab conf 4.
Screening Cn1c(CCc2ccc(N)cc2)nc2ccccc21 returned Wee1 degr inh 18*, FLuc act counter 0.5, PPC-1+TRAIL kill 18, FLuc inh counter 55*, C8 TRAIL sens 25, PKD1 inh 7 and Wee1 stab conf 4.
Screening O=C(O)c1ccc2nc3c(nc2c1)-c1ccccc1C3=O returned Wee1 degr inh 17*, FLuc act counter 1.1, PPC-1+TRAIL kill -5, FLuc inh counter -7, C8 TRAIL sens 4, PKD1 inh 10 and Wee1 stab conf 5.
Screening O=C(c1cccc(S(=O)(=O)N2CCc3ccccc32)c1)N1CCN(c2ccccn2)CC1 returned Wee1 degr inh -2, FLuc act counter 1.1, PPC-1+TRAIL kill -11, FLuc inh counter -6, C8 TRAIL sens 40 and PKD1 inh 0.
Screening Cc1ccc2[nH]c(CNC(=O)c3ccccc3F)cc2c1 returned C8 TRAIL sens 24.
Cc1cccc2cc3c(N)c(C(=O)N4CCOCC4)sc3nc12 was read as Wee1 degr inh 14*, FLuc act counter 0.9, PPC-1+TRAIL kill 14, FLuc inh counter 12, C8 TRAIL sens 2, PKD1 inh -10 and Wee1 stab conf 8.

Screens (PubChem)
